Measurements from ChEMBL document CHEMBL1150387, “Development and experimental validation of a docking strategy for the generation of kinase-targeted libraries” (J Med Chem, 2008).

Experiments:
[1] = target: Insulin-like growth factor 1 receptor (Homo sapiens) (UniProt P08069); test: Inhibition of IGF1R at 10 uM by HTRF assay relative to control
Method in brief: (§1)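 HTRF kinase assay, one panel of kinases. Inhibitor stock 50 µM in 100% DMSO; tested at 10 µM. ATP and substrate at final levels near Km. Final buffer: 50 mM Hepes/NaOH pH 7.4, 40 µM Na3VO4, 0.005% Tween-20, 1 mM DTT, MnCl2 or MgCl2 at kinase-dependent levels. Started by adding ATP/substrate. Reaction run at room temperature, time varied by kinase. Detection mix in 50 mM Hepes pH 7.4, 0.1% BSA, 150 mM KF, incubated ≥1 h at room temperature. Activity expressed as % of uninhibited control; n=2.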

[2] = target: T1, Ephrin type-B receptor 4 (Homo sapiens) (UniProt P54760); test: Inhibition of EphB4 at 10 uM by HTRF assay relative to control; method in brief: as §1
T1 sequence (whole entry): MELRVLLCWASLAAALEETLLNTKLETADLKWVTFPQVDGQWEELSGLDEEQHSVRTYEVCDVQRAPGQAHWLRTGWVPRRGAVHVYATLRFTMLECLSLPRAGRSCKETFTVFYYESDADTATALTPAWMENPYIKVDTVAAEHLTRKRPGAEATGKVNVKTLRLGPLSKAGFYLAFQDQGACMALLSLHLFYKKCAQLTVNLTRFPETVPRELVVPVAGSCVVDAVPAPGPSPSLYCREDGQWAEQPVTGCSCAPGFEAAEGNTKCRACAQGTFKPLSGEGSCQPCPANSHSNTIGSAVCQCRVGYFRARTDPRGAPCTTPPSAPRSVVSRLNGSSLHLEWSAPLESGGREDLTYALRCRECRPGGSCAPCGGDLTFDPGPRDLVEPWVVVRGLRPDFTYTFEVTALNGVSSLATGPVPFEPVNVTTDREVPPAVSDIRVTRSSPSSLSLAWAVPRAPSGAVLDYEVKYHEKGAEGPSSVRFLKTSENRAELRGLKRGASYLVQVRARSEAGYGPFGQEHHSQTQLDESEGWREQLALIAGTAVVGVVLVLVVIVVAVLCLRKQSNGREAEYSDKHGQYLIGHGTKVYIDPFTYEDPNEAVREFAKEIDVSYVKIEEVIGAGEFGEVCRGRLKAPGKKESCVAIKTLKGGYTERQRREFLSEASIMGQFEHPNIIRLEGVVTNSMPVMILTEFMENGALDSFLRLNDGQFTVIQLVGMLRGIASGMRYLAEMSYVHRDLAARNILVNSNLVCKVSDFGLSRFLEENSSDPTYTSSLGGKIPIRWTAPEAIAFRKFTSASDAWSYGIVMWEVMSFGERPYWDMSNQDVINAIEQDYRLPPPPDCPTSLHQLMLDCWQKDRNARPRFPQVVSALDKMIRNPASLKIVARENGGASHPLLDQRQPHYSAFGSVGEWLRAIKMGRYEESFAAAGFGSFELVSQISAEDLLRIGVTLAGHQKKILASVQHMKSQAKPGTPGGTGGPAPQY

[3] = target: Mitogen-activated protein kinase 14 (Homo sapiens) (UniProt Q16539); test: Inhibition of p38alpha at 10 uM by HTRF assay relative to control; method in brief: as §1
Mitogen-activated protein kinase 14 (Homo sapiens), sequence (Q16539 whole entry): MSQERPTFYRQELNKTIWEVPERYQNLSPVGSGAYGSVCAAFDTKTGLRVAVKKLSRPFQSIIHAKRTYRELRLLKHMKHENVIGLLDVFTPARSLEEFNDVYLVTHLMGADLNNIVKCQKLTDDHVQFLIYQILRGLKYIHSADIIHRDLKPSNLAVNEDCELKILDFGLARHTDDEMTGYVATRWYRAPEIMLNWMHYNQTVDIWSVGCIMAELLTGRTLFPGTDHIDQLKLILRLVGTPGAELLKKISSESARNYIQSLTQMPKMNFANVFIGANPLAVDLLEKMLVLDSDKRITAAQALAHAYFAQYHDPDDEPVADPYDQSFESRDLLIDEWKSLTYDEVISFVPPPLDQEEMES

[4] = target: Mitogen-activated protein kinase 8 (Homo sapiens) (UniProt P45983); test: Inhibition of JNK1 at 10 uM by HTRF assay relative to control; method in brief: as §1
Mitogen-activated protein kinase 8 (Homo sapiens), sequence (P45983 whole entry): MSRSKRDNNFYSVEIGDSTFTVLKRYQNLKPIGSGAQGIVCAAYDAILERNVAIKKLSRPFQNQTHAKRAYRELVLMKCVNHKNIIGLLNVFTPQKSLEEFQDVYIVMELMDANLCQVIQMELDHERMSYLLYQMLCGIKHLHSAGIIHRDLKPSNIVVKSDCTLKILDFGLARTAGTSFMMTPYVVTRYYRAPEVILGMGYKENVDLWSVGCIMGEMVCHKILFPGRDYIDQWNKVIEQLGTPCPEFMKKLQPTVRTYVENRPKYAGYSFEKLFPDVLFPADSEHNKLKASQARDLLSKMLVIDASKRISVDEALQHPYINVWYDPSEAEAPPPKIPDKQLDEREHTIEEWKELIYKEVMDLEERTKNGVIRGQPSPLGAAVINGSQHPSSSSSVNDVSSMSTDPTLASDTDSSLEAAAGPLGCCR

[5] = target: Mitogen-activated protein kinase 1 (Homo sapiens) (UniProt P28482); test: Inhibition of ERK2 at 10 uM by HTRF assay relative to control; method in brief: as §1
Mitogen-activated protein kinase 1 (Homo sapiens), sequence (P28482 whole entry): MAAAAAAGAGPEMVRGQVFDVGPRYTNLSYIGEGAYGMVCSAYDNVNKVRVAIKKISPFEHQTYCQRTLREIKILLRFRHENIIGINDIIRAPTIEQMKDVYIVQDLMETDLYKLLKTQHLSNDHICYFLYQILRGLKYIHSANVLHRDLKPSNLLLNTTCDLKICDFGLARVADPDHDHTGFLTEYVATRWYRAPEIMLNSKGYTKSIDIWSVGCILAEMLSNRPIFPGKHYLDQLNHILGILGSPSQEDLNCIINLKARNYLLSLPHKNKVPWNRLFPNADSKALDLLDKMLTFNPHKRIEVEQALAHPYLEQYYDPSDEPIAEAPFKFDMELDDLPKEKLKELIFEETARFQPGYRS

[6] = target: T2, Calcium/calmodulin-dependent protein kinase type IV (Homo sapiens) (UniProt Q16566); test: Inhibition of CaMK4 at 10 uM by HTRF assay relative to control; method in brief: as §1
T2 sequence (whole entry): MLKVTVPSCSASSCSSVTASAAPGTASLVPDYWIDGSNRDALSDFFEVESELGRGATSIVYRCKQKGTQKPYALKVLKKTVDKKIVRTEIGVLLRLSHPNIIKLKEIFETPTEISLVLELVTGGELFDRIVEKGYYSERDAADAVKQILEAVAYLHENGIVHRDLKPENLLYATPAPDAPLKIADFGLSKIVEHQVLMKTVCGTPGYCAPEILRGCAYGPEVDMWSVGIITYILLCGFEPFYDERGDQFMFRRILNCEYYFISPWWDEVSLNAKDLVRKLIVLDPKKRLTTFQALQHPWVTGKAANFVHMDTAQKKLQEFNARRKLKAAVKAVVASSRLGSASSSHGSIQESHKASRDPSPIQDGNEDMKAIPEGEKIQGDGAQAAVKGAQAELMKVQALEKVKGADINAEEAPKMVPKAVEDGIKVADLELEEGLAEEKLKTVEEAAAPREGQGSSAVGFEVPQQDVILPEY

[7] = Inhibition of AMPKalpha at 10 uM by HTRF assay relative to control; method in brief: as §1
[8] = target: Protein kinase C alpha type (Homo sapiens) (UniProt P17252); test: Inhibition of PKCalpha at 10 uM by HTRF assay relative to control; method in brief: as §1
[9] = Inhibition of PKA at 10 uM by HTRF assay relative to control; method in brief: as §1
[10] = target: T3, Tyrosine-protein kinase ZAP-70 (Homo sapiens) (UniProt P43403); test: Inhibition of ZAP70 at 10 uM by HTRF assay relative to control; method in brief: as §1
T3 sequence (whole entry): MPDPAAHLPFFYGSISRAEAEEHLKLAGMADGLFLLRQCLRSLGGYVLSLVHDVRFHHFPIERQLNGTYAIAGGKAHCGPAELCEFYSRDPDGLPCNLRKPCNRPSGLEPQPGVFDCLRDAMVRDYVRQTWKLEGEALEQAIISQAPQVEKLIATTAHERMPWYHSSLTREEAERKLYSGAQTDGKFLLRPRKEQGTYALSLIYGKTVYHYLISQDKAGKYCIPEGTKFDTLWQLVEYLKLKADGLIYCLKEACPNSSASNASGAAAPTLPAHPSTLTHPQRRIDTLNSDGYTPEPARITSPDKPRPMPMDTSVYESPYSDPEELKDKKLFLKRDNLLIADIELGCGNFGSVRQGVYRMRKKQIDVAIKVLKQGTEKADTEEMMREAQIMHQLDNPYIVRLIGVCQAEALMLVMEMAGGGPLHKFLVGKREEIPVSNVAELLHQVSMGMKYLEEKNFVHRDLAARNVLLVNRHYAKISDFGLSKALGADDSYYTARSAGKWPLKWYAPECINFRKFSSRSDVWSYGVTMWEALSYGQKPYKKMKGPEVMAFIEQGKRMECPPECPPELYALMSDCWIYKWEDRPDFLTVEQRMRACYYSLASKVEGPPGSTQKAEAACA

[11] = target: Proto-oncogene tyrosine-protein kinase Src (Homo sapiens) (UniProt P12931); test: Inhibition of Src at 10 uM by HTRF assay relative to control; method in brief: as §1
Proto-oncogene tyrosine-protein kinase Src (Homo sapiens), sequence (P12931 2-536 limits assumed): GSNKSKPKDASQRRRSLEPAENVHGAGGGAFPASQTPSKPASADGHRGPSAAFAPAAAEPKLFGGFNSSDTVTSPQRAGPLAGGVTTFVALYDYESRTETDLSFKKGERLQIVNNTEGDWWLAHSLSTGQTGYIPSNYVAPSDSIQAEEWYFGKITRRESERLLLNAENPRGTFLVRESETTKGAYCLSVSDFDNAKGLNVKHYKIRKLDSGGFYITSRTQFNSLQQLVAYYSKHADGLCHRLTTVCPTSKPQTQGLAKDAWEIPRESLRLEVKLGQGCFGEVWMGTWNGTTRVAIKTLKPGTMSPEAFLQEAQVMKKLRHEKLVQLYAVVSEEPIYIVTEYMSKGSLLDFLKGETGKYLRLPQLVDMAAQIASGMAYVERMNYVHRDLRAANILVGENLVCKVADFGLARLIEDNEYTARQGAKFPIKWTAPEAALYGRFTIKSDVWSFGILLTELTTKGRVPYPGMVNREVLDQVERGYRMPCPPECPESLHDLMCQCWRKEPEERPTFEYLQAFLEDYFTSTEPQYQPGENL

[12] = target: Tyrosine-protein kinase ABL1 (Homo sapiens) (UniProt P00519); test: Inhibition of Abl at 10 uM by HTRF assay relative to control; method in brief: as §1
Tyrosine-protein kinase ABL1 (Homo sapiens), sequence (P00519 whole entry): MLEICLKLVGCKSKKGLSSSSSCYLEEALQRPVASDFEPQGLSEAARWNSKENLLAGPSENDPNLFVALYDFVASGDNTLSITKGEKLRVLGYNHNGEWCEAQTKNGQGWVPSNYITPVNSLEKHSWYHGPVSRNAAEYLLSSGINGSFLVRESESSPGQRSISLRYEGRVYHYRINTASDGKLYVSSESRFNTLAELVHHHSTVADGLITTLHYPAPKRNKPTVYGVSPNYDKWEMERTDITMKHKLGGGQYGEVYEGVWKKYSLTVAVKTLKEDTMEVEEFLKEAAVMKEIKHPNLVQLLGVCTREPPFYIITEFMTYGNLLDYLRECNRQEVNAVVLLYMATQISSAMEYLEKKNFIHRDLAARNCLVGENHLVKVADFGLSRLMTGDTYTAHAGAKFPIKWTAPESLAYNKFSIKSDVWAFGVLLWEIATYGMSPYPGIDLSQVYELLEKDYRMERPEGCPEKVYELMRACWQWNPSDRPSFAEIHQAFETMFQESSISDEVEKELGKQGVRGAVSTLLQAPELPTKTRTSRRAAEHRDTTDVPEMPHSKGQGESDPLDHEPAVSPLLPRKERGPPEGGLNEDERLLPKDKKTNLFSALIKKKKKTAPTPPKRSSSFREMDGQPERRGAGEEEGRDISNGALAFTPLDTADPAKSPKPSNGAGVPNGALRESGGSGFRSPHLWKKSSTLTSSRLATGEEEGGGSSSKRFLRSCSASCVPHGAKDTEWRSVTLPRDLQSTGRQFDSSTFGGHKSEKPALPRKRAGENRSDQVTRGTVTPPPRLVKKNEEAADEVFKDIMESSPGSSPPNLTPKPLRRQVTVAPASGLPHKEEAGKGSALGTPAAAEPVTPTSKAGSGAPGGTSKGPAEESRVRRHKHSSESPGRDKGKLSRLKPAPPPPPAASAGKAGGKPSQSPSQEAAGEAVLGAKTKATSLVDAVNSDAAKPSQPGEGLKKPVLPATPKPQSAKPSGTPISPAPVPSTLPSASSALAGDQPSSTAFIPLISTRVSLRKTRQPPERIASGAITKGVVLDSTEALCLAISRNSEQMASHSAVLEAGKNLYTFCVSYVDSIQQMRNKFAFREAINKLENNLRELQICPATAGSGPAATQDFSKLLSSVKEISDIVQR

Insulin-like growth factor 1 receptor (Homo sapiens), sequence (P08069 31-736 limits assumed): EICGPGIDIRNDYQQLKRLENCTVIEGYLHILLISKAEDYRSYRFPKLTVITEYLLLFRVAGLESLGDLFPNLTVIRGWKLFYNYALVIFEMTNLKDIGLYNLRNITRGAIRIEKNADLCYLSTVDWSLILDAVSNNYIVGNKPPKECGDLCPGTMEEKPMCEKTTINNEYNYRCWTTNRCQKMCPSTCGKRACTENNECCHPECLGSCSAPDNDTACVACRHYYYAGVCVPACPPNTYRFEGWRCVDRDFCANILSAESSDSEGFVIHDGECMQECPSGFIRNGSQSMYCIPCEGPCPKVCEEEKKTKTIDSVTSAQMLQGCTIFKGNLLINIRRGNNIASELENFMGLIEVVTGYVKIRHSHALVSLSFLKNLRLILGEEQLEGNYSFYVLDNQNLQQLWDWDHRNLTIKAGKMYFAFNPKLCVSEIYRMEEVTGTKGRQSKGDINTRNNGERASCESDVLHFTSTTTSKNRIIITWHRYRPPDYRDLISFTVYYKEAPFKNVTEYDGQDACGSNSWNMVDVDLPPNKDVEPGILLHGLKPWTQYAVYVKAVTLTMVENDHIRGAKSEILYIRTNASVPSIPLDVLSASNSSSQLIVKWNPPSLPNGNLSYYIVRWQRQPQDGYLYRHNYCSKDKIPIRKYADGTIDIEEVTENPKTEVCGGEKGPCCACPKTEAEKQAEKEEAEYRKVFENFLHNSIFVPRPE
Insulin-like growth factor 1 receptor (Homo sapiens), sequence (P08069 741-1367 limits assumed): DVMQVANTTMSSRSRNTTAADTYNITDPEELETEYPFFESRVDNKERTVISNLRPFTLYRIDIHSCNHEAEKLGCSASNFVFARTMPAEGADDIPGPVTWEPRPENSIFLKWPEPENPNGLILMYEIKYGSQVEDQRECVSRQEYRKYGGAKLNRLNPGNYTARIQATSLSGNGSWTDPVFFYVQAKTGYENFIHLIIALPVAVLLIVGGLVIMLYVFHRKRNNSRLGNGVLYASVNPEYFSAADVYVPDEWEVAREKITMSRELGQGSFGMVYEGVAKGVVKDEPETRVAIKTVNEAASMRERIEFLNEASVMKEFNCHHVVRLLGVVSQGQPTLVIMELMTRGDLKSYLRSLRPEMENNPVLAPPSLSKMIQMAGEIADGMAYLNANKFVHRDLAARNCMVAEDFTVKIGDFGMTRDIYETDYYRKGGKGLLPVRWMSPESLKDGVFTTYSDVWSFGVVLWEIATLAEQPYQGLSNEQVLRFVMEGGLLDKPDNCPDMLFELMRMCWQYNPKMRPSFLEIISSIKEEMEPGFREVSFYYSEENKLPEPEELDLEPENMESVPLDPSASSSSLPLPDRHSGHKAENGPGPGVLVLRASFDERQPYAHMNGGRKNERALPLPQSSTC

Structure (SMILES)	inhibition [1]	inhibition [2]	inhibition [3]	inhibition [4]	inhibition [5]	inhibition [6]	inhibition [7]	inhibition [8]	inhibition [9]	inhibition [10]	inhibition [11]	inhibition [12]
O=C(c1nc(SCc2ccc(Cl)cc2)n2ccccc12)N1CCN(c2cc(Nc3cccc(Br)c3)ncn2)CC1	0%	0%	6%	7%	1%	0%	5%	0%	1%	1%	2%	10%
Nc1nc(Nc2ccc(C(=O)NCCc3ccncc3)cc2)cc(N2CCOCC2)n1	0%	0%	10%	11%	0%	0%	0%	0%	3%	6%	3%	6%
Cc1cccc(N(C)c2cc(Nc3cccc(C(=O)N(CC(C)C)CC(C)C)c3)ncn2)c1	0%	0%	0%	0%	6%	0%	0%	0%	2%	0%	2%	10%
